Screening data: PubChem BioAssay, several laboratories
Compounds with a hit are over-represented: about 1.4% of the library has one in this group of screens.
PG9 binder = binds the HIV-1 gp120 antibody PG9; 360,000 tested, 0.43% active; inhibition, % at 6.7 µM; TR-FRET gp120-PG9 antibody binding; in the data active = inhibition above about 8.5%
NR2E3 ag-1 = human photoreceptor-specific nuclear receptor agonism. Q9Y5X4. CHO-S Gal4-NCOR/VP16-NR2E3 two-hybrid, luciferase. 360,000 tested, 0.35% active. inhibition of corepressor binding, % at 3.98 µM;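 active = inhibition above the mean of all tested compounds plus 3 SD, cut at about 70% in these data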;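 also: 0% = DMSO with NR2E3 transfected cells and 100% = cells lacking NR2E3 construct; higher means lower luciferase signal from less NR2E3 corepressor binding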
NR1D1 modulator = modulators of human Rev-erb alpha DNA binding. P20393. activity, % at 10 µM. AID 1259318. 370,000 tested, 0.79% active. Rev-erbα–FITC-DNA binding, fluorescence polarization, 90 min;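 active = activity above about 14%, limit read from the data; passing the limit was not always enough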;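 also: 0% = DMSO wells with 35 nM protein and 100% = DMSO wells with 750 nM protein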
Target sequence (P20393 whole entry, looked up): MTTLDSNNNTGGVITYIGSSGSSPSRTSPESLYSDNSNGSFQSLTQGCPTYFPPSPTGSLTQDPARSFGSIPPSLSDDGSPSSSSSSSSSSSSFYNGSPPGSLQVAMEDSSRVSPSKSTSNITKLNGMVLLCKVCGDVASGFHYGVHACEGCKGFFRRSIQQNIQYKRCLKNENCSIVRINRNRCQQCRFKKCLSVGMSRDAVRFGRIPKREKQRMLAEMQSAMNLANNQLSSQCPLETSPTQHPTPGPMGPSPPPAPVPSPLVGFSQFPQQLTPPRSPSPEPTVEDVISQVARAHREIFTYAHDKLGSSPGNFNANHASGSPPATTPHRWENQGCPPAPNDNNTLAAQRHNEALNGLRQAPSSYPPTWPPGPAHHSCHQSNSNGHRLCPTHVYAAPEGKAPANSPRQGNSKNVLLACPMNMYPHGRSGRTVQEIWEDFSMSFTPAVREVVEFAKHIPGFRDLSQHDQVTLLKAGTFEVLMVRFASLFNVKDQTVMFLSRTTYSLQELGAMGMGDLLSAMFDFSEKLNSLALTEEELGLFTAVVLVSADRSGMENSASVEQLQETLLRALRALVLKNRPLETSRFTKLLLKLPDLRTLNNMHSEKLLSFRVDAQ
NR2E3 ag-2 = agonists of human nuclear receptor NR2E3; GST-NR2E3/biotin-RetCOR TR-FRET, 1536-well; Q9Y5X4; 320,000 tested, 0.12% active; inhibition of corepressor binding, % at 4.78 µM; AID 2300;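 active = percent inhibition above the cutoff of mean plus 3 SD of all tested compounds, set per screening campaign, cut at about 20% in these data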;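 also: 0% = DMSO wells and 100% = biotin wells as full block of FRET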
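Test system – NR2E3–RetCOR corepressor complex · Quantity – NR2E3 fusion 1.35 nM · Buffer or medium – Tris pH 7.5 · Incubation – Compound–protein incubation for 5 h at 4 °C · Technique – TR-FRET, Eu(K)-anti-GST donor, streptavidin-D2 acceptor, ex 340, em 617/671 nm · Evaluation – percent inhibition of 671/617 nm emission ratio versus biotin and DMSO controls · Plate – 1536-well format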
PG9 bind confirm = PG9 antibody binding, confirmed; shares compounds with PG9 binder; TR-FRET PG9 antibody binding, biochemical; inhibition, % at 6.7 µM; 1,500 tested, 90% active; AID 651571; in the data active = inhibition above about 9%
PGV04 counter = PGV04 control antibody binding, counter-screen | shares compounds with PG9 binder | TR-FRET PGV04 antibody-gp120 binding, biochemical | inhibition, % at 6.7 µM | 1,500 tested, 95% active; in the data active = inhibition above about 9.5%
* hit, by the source's call; . = no result shown.

SMILES	PG9 binder	NR2E3 ag-1	NR1D1 modulator	NR2E3 ag-2	PG9 bind confirm	PGV04 counter
COc1ccc(Cc2nnc(NC(=O)C(C)C)s2)cc1	0	-4	2	1	.	.
CCOC(=O)[C@@]12CCCC3=C1N(CCC3)C(=O)[C@H]2CC(=O)NCc1cccc2ccccc12	.	.	-1	.	.	.
O=C(CCCN1CCC(O)(c2cccc(C(F)(F)F)c2)CC1)c1ccc(F)cc1	-1	7	5	2	.	.
CC(C)CCNC(=O)NC(=O)COC(=O)c1cc(S(=O)(=O)N2CCOCC2)ccc1N1CCCCC1	32*	14	15	2	28*	46*
Cc1ccc(-c2nnn3c2nc(Cl)c2ccccc23)cc1	0	-53	-2	.	.	.
O=C1C(=O)N(Cc2cccnc2)C(c2cccc(O)c2)/C1=C(\O)c1ccc2c(c1)OCCO2 (stereo not drawn)	9.0*	-53	1	7	10*	20*
O=C1C(=O)N(Cc2ccncc2)C(c2cccc(O)c2)/C1=C(\O)c1ccc2c(c1)OCCO2 (stereo not drawn)	8	-29	1	13	.	.
COC(=O)[C@]12C[C@H](CC(=O)NCCCCc3ccccc3)C(=O)N(Cc3ccco3)C1=C[C@H](COCc1ccccc1)O[C@@H]2C	.	.	4	.	.	.
O=C(O)c1cc(-c2ccc(Br)s2)nc2ccccc12	17*	-93	-6	.	25*	68*
CCCC1Cc2c(sc3nc(SC)nc(N)c23)CO1 (stereo not drawn)	16*	-35	24	4	18*	34*
CCOC(=O)N1CCN(C(=O)c2oc3ccc(S(=O)(=O)N4CCCCC4)cc3c2C)CC1	-2	20	-4	-2	.	.
COC(=O)C1CN(Cc2ccc(OC)cc2)CCS(=O)(=O)N1Cc1ccccc1 (stereo not drawn)	.	.	2	.	.	.
CCCNC(=O)Cc1c(OC)ccc2cc(Br)ccc12	11*	17	8	14	24*	31*
Cc1ccc(S(=O)(=O)NCc2ccccn2)c(C)c1C	-3	0	-4	4	.	.
CCOC(=O)CCc1c(C)c(C#N)c2nc3ccccc3n2c1-n1cnc2ccccc21	17*	17	19	-1	22*	27*
NC(=O)c1c(NC(=O)c2ccccc2)sc2c1CCC2	-2	-141	-4	4	.	.
COc1cc(OC)c(C2Nc3cccc4cccc(c34)N2)c(OC)c1	12*	24	-11	.	6	12*
CCN(CC)CCNC(=O)c1cc(-c2ccc(Br)s2)nc2ccccc12	15*	13	1	7	26*	50*
COc1ccccc1C(=O)NCCNc1nc2cc(C)cc(C)c2cc1C#N	0	11	4	6	.	.
COC(=O)C1=C(C)N(Cc2ccccc2C(F)(F)F)C(=NCc2cc(OC)c(OC)c(OC)c2)NC1c1cccc(F)c1 (stereo not drawn)	0	.	-4	.	.	.
COCCN1C(=O)[C@H]2C[C@@]13O[C@H](c1ccccn1)N=C3CC1c3ccccc3C[C@@]12C (stereo partly drawn)	1	.	-5	.	.	.
Cc1cc(=O)n(-c2ccc(C(=O)O)cc2)[nH]1	0	-24	2	14	.	.
Cc1ccc(C)c(NC(=O)CN(C)C(=O)c2cc3c(s2)CCCCC3)c1	11*	12	2	0	16*	22*
CCCCNC(=O)Cc1c(OC)ccc2cc(Br)ccc12	8.6*	-8	3	18	17*	21*
COc1ccccc1C1/C(=C(\O)c2ccc3c(c2)OCCO3)C(=O)C(=O)N1Cc1cccnc1 (stereo not drawn)	14*	-35	7	7	12*	18*
Cc1c(C(C)c2ccccc2O)c2ccccc2n1C (stereo not drawn)	.	.	3	.	.	.
O=C(Nc1nc(=O)c2ccccc2s1)c1ccccc1	29*	-31	23	5	51*	69*
C=CCNC(=O)c1cc(-c2ccc(Br)cc2)on1	9.4*	-72	4	4	25*	28*
CCN(c1ccccc1)S(=O)(=O)c1ccc2[nH]cc(C(=O)N3CCOCC3)c(=O)c2c1	9.1*	7	-6	2	8	9.9*
